# Measurements from ChEMBL document CHEMBL3627671, “Novel derivatives of nitro-substituted salicylic acids: Synthesis, antimicrobial activity and cytotoxicity” (Bioorg Med Chem, 2015).
# Key:
# [1] = test system: Mycobacterium tuberculosis; assay: Antimycobacterial activity against Mycobacterium tuberculosis H37Rv 331/88 after 14 days; type: functional; conditions: H37Rv 331/88, 336 h
# [2] = test system: Mycobacterium tuberculosis; assay: Antimycobacterial activity against Mycobacterium tuberculosis H37Rv 331/88 after 21 days; type: functional; conditions: H37Rv 331/88, 504 h
# Mycobacterium avium [3] = assay: Antimycobacterial activity against Mycobacterium avium 330/80 after 14 days; type: functional; conditions: 330/80, 336 h
# Mycobacterium avium [4] = assay: Antimycobacterial activity against Mycobacterium avium 330/80 after 21 days; type: functional; conditions: 330/80, 504 h
# Mycobacterium kansasii [5] = assay: Antimycobacterial activity against Mycobacterium kansasii 235/80 after 7 days; type: functional; conditions: 235/80, 168 h
# Procedure, shortened: (§1)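 Šula's semisynthetic medium micromethod at 37 °C, read after 7, 14 and 21 days. The 1.0 McFarland suspension was diluted 10^-4. MIC determined. 6509/96 is a clinical isolate.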
# Mycobacterium kansasii [6] = assay: Antimycobacterial activity against Mycobacterium kansasii 235/80 after 14 days; type: functional; conditions: 235/80, 336 h; procedure, shortened: as §1
# Mycobacterium kansasii [7] = assay: Antimycobacterial activity against Mycobacterium kansasii 235/80 after 21 days; type: functional; conditions: 235/80, 504 h; procedure, shortened: as §1
# Mycobacterium kansasii [8] = assay: Antimycobacterial activity against Mycobacterium kansasii 6509/96 after 7 days; type: functional; conditions: 6509/96, 168 h; procedure, shortened: as §1
# Mycobacterium kansasii [9] = assay: Antimycobacterial activity against Mycobacterium kansasii 6509/96 after 14 days; type: functional; conditions: 6509/96, 336 h; procedure, shortened: as §1
# Mycobacterium kansasii [10] = assay: Antimycobacterial activity against Mycobacterium kansasii 6509/96 after 21 days; type: functional; conditions: 6509/96, 504 h; procedure, shortened: as §1
# Staphylococcus aureus [11] = assay: Antibacterial activity against Staphylococcus aureus CCM 4516/08 after 24 hrs by microdilution broth method; type: functional; conditions: CCM 4516/08, 24 h
# Staphylococcus aureus [12] = assay: Antibacterial activity against Staphylococcus aureus CCM 4516/08 after 48 hrs by microdilution broth method; type: functional; conditions: CCM 4516/08, 48 h
# Staphylococcus aureus [13] = assay: Antibacterial activity against methicillin-resistant Staphylococcus aureus H 5996/08 after 24 hrs by microdilution broth method; type: functional; conditions: H 5996/08, 24 h
# Staphylococcus aureus [14] = assay: Antibacterial activity against methicillin-resistant Staphylococcus aureus H 5996/08 after 48 hrs by microdilution broth method; type: functional; conditions: H 5996/08, 48 h
# [15] = test system: Staphylococcus epidermidis; assay: Antibacterial activity against Staphylococcus epidermidis H 6966/08 after 24 hrs by microdilution broth method; type: functional; conditions: H 6966/08, 24 h
# Procedure, shortened: (§2)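 Mueller-Hinton broth microdilution (modified M07-A07), pH 7.4 (±0.2). Compounds dissolved in DMSO, tested at final 500 to 0.49 µmol/L. Inoculum in sterile water matched to 0.5 McFarland. Incubated in the dark, humid atmosphere, 35 °C, read at 24 and 48 h visually and at 540 nm. MIC taken as ≥95% growth reduction (IC95) versus control.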
# [16] = test system: Staphylococcus epidermidis; assay: Antibacterial activity against Staphylococcus epidermidis H 6966/08 after 48 hrs by microdilution broth method; type: functional; conditions: H 6966/08, 48 h; procedure, shortened: as §2
# Enterococcus sp. [17] = assay: Antibacterial activity against Enterococcus sp. J 14365/08 after 24 hrs by microdilution broth method; type: functional; conditions: J 14365/08, 24 h; procedure, shortened: as §2
# Enterococcus sp. [18] = assay: Antibacterial activity against Enterococcus sp. J 14365/08 after 48 hrs by microdilution broth method; type: functional; conditions: J 14365/08, 48 h; procedure, shortened: as §2
# Escherichia coli [19] = assay: Antibacterial activity against Escherichia coli CCM4517 after 24 hrs by microdilution broth method; type: functional; conditions: CCM4517, 24 h; procedure, shortened: as §2
# Escherichia coli [20] = assay: Antibacterial activity against Escherichia coli CCM4517 after 48 hrs by microdilution broth method; type: functional; conditions: CCM4517, 48 h; procedure, shortened: as §2
# Klebsiella pneumoniae [21] = assay: Antibacterial activity against Klebsiella pneumoniae D 11750/08 after 24 hrs by microdilution broth method; type: functional; conditions: D 11750/08, 24 h; procedure, shortened: as §2
# Klebsiella pneumoniae [22] = assay: Antibacterial activity against Klebsiella pneumoniae D 11750/08 after 48 hrs by microdilution broth method; type: functional; conditions: D 11750/08, 48 h; procedure, shortened: as §2
# Klebsiella pneumoniae [23] = assay: Antibacterial activity against ESBL-positive Klebsiella pneumoniae J 14368/08 after 24 hrs by microdilution broth method; type: functional; conditions: J 14368/08, 24 h; procedure, shortened: as §2
# Klebsiella pneumoniae [24] = assay: Antibacterial activity against ESBL-positive Klebsiella pneumoniae J 14368/08 after 48 hrs by microdilution broth method; type: functional; conditions: J 14368/08, 48 h; procedure, shortened: as §2
# Pseudomonas aeruginosa [25] = assay: Antibacterial activity against Pseudomonas aeruginosa CCM 1961 after 24 hrs by microdilution broth method; type: functional; conditions: CCM 1961, 24 h; procedure, shortened: as §2
# Pseudomonas aeruginosa [26] = assay: Antibacterial activity against Pseudomonas aeruginosa CCM 1961 after 48 hrs by microdilution broth method; type: functional; conditions: CCM 1961, 48 h; procedure, shortened: as §2
# Candida albicans [27] = assay: Antifungal activity against Candida albicans ATCC 44859 after 24 hrs by microdilution broth method; type: functional; conditions: ATCC 44859, 24 h
# Procedure, shortened: (§3)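 CLSI M27-A3 broth microdilution in RPMI 1640 with glutamine, buffered to pH 7.0 with MOPS; DMSO diluent. Yeast inoculum 5 × 10^3 ± 0.2 CFU/mL. Moulds grown on Sabouraud agar 3–10 days before spore harvest, final inoculum 0.5-5 × 10^4 CFU/mL, checked in a Bürker chamber. Incubated dark, humid, 35 °C, read at 24 and 48 h visually and at 540 nm. MIC taken as ≥80% (yeasts) or ≥50% (filamentous) growth reduction versus control.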
# Candida albicans [28] = assay: Antifungal activity against Candida albicans ATCC 44859 after 48 hrs by microdilution broth method; type: functional; conditions: ATCC 44859, 48 h; procedure, shortened: as §3
# Candida tropicalis [29] = assay: Antifungal activity against Candida tropicalis 156 after 24 hrs by microdilution broth method; type: functional; conditions: Candida tropicalis, 156, 24 h; procedure, shortened: as §3
# Candida tropicalis [30] = assay: Antifungal activity against Candida tropicalis 156 after 48 hrs by microdilution broth method; type: functional; conditions: Candida tropicalis, 156, 48 h; procedure, shortened: as §3
# Pichia kudriavzevii [31] = assay: Antifungal activity against Candida krusei E28 after 24 hrs by microdilution broth method; type: functional; conditions: E28, 24 h; procedure, shortened: as §3
# Pichia kudriavzevii [32] = assay: Antifungal activity against Candida krusei E28 after 48 hrs by microdilution broth method; type: functional; conditions: E28, 48 h; procedure, shortened: as §3
# Nakaseomyces glabratus [33] = assay: Antifungal activity against Candida glabrata 20/I after 24 hrs by microdilution broth method; type: functional; procedure, shortened: as §3
# Nakaseomyces glabratus [34] = assay: Antifungal activity against Candida glabrata 20/I after 48 hrs by microdilution broth method; type: functional; procedure, shortened: as §3
# Trichosporon asahii [35] = assay: Antifungal activity against Trichosporon asahii 1188 after 24 hrs by microdilution broth method; type: functional; conditions: Trichosporon asahii, 1188, 24 h; procedure, shortened: as §3
# Trichosporon asahii [36] = assay: Antifungal activity against Trichosporon asahii 1188 after 48 hrs by microdilution broth method; type: functional; conditions: Trichosporon asahii, 1188, 48 h; procedure, shortened: as §3
# Aspergillus fumigatus [37] = assay: Antifungal activity against Aspergillus fumigatus 231 after 24 hrs by microdilution broth method; type: functional; conditions: Aspergillus fumigatus, 231, 24 h; procedure, shortened: as §3
# Aspergillus fumigatus [38] = assay: Antifungal activity against Aspergillus fumigatus 231 after 48 hrs by microdilution broth method; type: functional; conditions: Aspergillus fumigatus, 231, 48 h; procedure, shortened: as §3
# Lichtheimia corymbifera [39] = assay: Antifungal activity against Absidia corymbifera 272 after 24 hrs by microdilution broth method; type: functional; conditions: Lichtheimia corymbifera, 272, 24 h; procedure, shortened: as §3
# Lichtheimia corymbifera [40] = assay: Antifungal activity against Absidia corymbifera 272 after 48 hrs by microdilution broth method; type: functional; conditions: Lichtheimia corymbifera, 272, 48 h; procedure, shortened: as §3
# [41] = test system: Trichophyton mentagrophytes; assay: Antifungal activity against Trichophyton mentagrophytes 445 after 24 hrs by microdilution broth method; type: functional; conditions: Trichophyton mentagrophytes, 445, 24 h
# [42] = test system: Trichophyton mentagrophytes; assay: Antifungal activity against Trichophyton mentagrophytes 445 after 48 hrs by microdilution broth method; type: functional; conditions: Trichophyton mentagrophytes, 445, 48 h
# HepG2 = assay: Cytotoxicity against human HepG2 cells after 24 hrs […]; type: cell-based; conditions: HepG2, 24 h
# [43] = Selectivity index, ratio of CI50 for human HepG2 cells to MIC100 for Mycobacterium tuberculosis H37Rv 331/88
compound,measurement,setting,value
O=C(Nc1ccc(C(F)(F)F)cc1)c1cc([N+](=O)[O-])ccc1O,MIC,[1],8 µM
same,MIC,[2],8 µM
same,MIC,Mycobacterium avium [3],62.5 µM
same,MIC,Mycobacterium avium [4],62.5 µM
same,MIC,Mycobacterium kansasii [5],8 µM
same,MIC,Mycobacterium kansasii [6],16 µM
same,MIC,Mycobacterium kansasii [7],32 µM
same,MIC,Mycobacterium kansasii [8],16 µM
same,MIC,Mycobacterium kansasii [9],32 µM
same,MIC,Mycobacterium kansasii [10],32 µM
same,MIC,Staphylococcus aureus [11],31.2 µM
same,MIC,Staphylococcus aureus [12],31.2 µM
same,MIC,Staphylococcus aureus [13],31.2 µM
same,MIC,Staphylococcus aureus [14],31.2 µM
same,MIC,[15],15.6 µM
same,MIC,[16],15.6 µM
same,MIC,Enterococcus sp. [17],> 500 µM
same,MIC,Enterococcus sp. [18],> 500 µM
same,MIC,Escherichia coli [19],> 500 µM
same,MIC,Escherichia coli [20],> 500 µM
same,MIC,Klebsiella pneumoniae [21],> 500 µM
same,MIC,Klebsiella pneumoniae [22],> 500 µM
same,MIC,Klebsiella pneumoniae [23],> 500 µM
same,MIC,Klebsiella pneumoniae [24],> 500 µM
same,MIC,Pseudomonas aeruginosa [25],> 500 µM
same,MIC,Pseudomonas aeruginosa [26],> 500 µM
same,MIC,Candida albicans [27],> 500 µM
same,MIC,Candida albicans [28],> 500 µM
same,MIC,Candida tropicalis [29],> 500 µM
same,MIC,Candida tropicalis [30],> 500 µM
same,MIC,Pichia kudriavzevii [31],> 500 µM
same,MIC,Pichia kudriavzevii [32],> 500 µM
same,MIC,Nakaseomyces glabratus [33],> 500 µM
same,MIC,Nakaseomyces glabratus [34],> 500 µM
same,MIC,Trichosporon asahii [35],500 µM
same,MIC,Trichosporon asahii [36],500 µM
same,MIC,Aspergillus fumigatus [37],500 µM
same,MIC,Aspergillus fumigatus [38],500 µM
same,MIC,Lichtheimia corymbifera [39],500 µM
same,MIC,Lichtheimia corymbifera [40],500 µM
same,MIC,[41],500 µM
same,MIC,[42],500 µM
same,IC50,HepG2,3.5 µM
same,Selectivity Index,[43],0.438
O=C(Nc1ccc(Cl)c(Cl)c1)c1cccc([N+](=O)[O-])c1O,MIC,[1],16 µM
same,MIC,[2],32 µM
same,MIC,Mycobacterium avium [3],250 µM
same,MIC,Mycobacterium avium [4],250 µM
same,MIC,Mycobacterium kansasii [5],32 µM
same,MIC,Mycobacterium kansasii [6],62.5 µM
same,MIC,Mycobacterium kansasii [7],62.5 µM
same,MIC,Mycobacterium kansasii [8],62.5 µM
same,MIC,Mycobacterium kansasii [9],62.5 µM
same,MIC,Mycobacterium kansasii [10],62.5 µM
same,IC50,HepG2,5.9 µM
same,Selectivity Index,[43],0.184
O=C(Nc1cccc(C(F)(F)F)c1)c1cccc([N+](=O)[O-])c1O,MIC,[1],32 µM
same,MIC,[2],32 µM
same,MIC,Mycobacterium avium [3],500 µM
same,MIC,Mycobacterium avium [4],500 µM
same,MIC,Mycobacterium kansasii [5],32 µM
same,MIC,Mycobacterium kansasii [6],62.5 µM
same,MIC,Mycobacterium kansasii [7],62.5 µM
same,MIC,Mycobacterium kansasii [8],125 µM
same,MIC,Mycobacterium kansasii [9],250 µM
same,MIC,Mycobacterium kansasii [10],250 µM
same,IC50,HepG2,8.9 µM
same,Selectivity Index,[43],0.278
O=C(Nc1ccc(C(F)(F)F)cc1)c1cccc([N+](=O)[O-])c1O,MIC,[1],32 µM
same,MIC,[2],32 µM
same,MIC,Mycobacterium avium [3],250 µM
same,MIC,Mycobacterium avium [4],250 µM
same,MIC,Mycobacterium kansasii [5],62.5 µM
same,MIC,Mycobacterium kansasii [6],125 µM
same,MIC,Mycobacterium kansasii [7],125 µM
same,MIC,Mycobacterium kansasii [8],62.5 µM
same,MIC,Mycobacterium kansasii [9],62.5 µM
same,MIC,Mycobacterium kansasii [10],125 µM
same,IC50,HepG2,8 µM
same,Selectivity Index,[43],0.25
